ChEMBL document CHEMBL1144512, “Synthesis and trypanocidal activity of ent-kaurane glycosides” (2007)
Active and inactive are the calls of the source. The calls are words filed in the database; no cut-off is given here.

Tests used:
Trypanosoma cruzi [1] = experiment: Trypanocidal activity against Trypanosoma cruzi Y blood stream trypomastigotes assessed as parasite lysis at 1.25 mM relative to control; assay type: functional
Outline: (§1)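 Infected blood with Y-strain bloodstream trypomastigotes was exposed to compound in 1% DMSO plus TCM199 at final 0.31–5.0 mM. Tubes were incubated 24 h at 4C. An aliquot was examined microscopically and parasites counted. Activity was calculated as percent parasite reduction versus negative control (1% DMSO + TCM199). DMSO and gentian violet control tubes were run in parallel.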

Trypanosoma cruzi [2] = experiment: Trypanocidal activity against blood stream Trypanosoma cruzi Y trypomastigotes assessed as parasite lysis at 5 mM relative to control; assay type: functional; outline: as §1
Trypanosoma cruzi [3] = experiment: Trypanocidal activity against Trypanosoma cruzi Y blood stream trypomastigotes assessed as parasite lysis at 2.50 mM relative to control; assay type: functional; outline: as §1
Trypanosoma cruzi [4] = experiment: Trypanocidal activity against Trypanosoma cruzi Y blood stream trypomastigotes assessed as parasite lysis at 0.63 mM relative to control; assay type: functional; outline: as §1
Trypanosoma cruzi [5] = experiment: Trypanocidal activity against Trypanosoma cruzi Y blood stream trypomastigotes assessed as parasite lysis at 0.31 mM relative to control; assay type: functional; outline: as §1
Trypanosoma cruzi [6] = experiment: Trypanocidal activity in Swiss albino mouse inoculated with Trypanosoma cruzi Y blood trypomastigotes assessed as parasitaemia reduction administered after 7th day of inoculation at 250 mg/kg, po after 6 hrs relative to control; assay type: functional; parameters: scale not given: the % may be the effect or the level left
Outline: (§2)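 Male Swiss albino mice (18–20 g, 30 days old) were infected ip with 5×10^4 Y-strain blood trypomastigotes. At peak parasitaemia (day 7), a single oral 250 mg/kg dose in DMSO 0.1 mL plus LIT 0.9 mL was given. Circulating parasites were counted microscopically before and 4 and 6 h after dosing. Percent reduction was taken versus pre-treatment count, with three mice per group, mean ± SD, and Split-Plot test.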

Trypanosoma cruzi [7] = experiment: Trypanocidal activity in Swiss albino mouse inoculated with Trypanosoma cruzi Y blood trypomastigotes assessed as parasitaemia reduction administered after 7th day of inoculation at 250 mg/kg, po after 4 hrs relative to control; assay type: functional; parameters: scale not given: the % may be the effect or the level left; outline: as §2
Blood [8] = experiment: Induction of total haemolysis in Albino mouse blood infected with Trypanosoma cruzi Y at 5 mM; assay type: functional, tissue-based
Outline: (§3)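 Erythrocyte lysis was scored in the in vitro trypomastigote tubes as partial or total haemolysis. Infected blood (0.2 mL) was mixed with compound in 1% DMSO plus TCM199 at final 0.31, 0.63, 1.25, 2.50 and 5.0 mM. Tubes were incubated 24 h at 4C and examined microscopically.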

Blood [9] = experiment: Induction of total haemolysis in Albino mouse blood infected with Trypanosoma cruzi Y at 1.25 mM; assay type: functional, tissue-based; outline: as §3
Blood [10] = experiment: Induction of total haemolysis in Albino mouse blood infected with Trypanosoma cruzi Y at 2.5 mM; assay type: functional, tissue-based; outline: as §3

| Structure (SMILES) | Activity (Trypanosoma cruzi [1]) [%] | Activity (Trypanosoma cruzi [2]) [%] | Activity (Trypanosoma cruzi [3]) [%] | Activity (Trypanosoma cruzi [4]) [%] | Activity (Trypanosoma cruzi [5]) [%] | Activity (Trypanosoma cruzi [6]) [%] | Activity (Trypanosoma cruzi [7]) [%] | Activity (Blood [8]) | Activity (Blood [9]) | Activity (Blood [10]) |
| --- | --- | --- | --- | --- | --- | --- | --- | --- | --- | --- |
| C=C1C[C@@]23CC[C@@H]4[C@](C)(CO)CCC[C@@]4(C)[C@@H]2CC[C@H]1C3 | 66 | 100 | 72 | – | – | – | – | – | – | – |
| COC(=O)[C@]1(C)CCC[C@@]2(C)C3CC[C@@H]4C[C@@]3(CCC21)C[C@@H]4CO (stereo partly specified) | – | 100 | 100 | 94 | 45 | – | – | – | – | – |
| O=C(Cn1ccnc1[N+](=O)[O-])NCc1ccccc1 [BENZNIDAZOLE] | – | – | – | – | – | 92.6 | 91.7 | – | – | – |
| C=C1C[C@@]23CC[C@H]4[C@@](C)(CCC[C@@]4(C)C(=O)O)[C@@H]2CC[C@@H]1C3 [KAURENOIC ACID] | 100 | 100 | 100 | 90 | 0 | – | – | Active | Active | Active |
| C=C1C[C@@]23CCC4[C@@](C)(CCC[C@@]4(C)C(=O)OC)C2CC[C@@H]1C3 (stereo partly specified) | 88 | 100 | 100 | 48 | 45 | 51.5 | 56.5 | – | – | – |
| CN(C)c1ccc(C(=C2C=CC(=[N+](C)C)C=C2)c2ccc(N(C)C)cc2)cc1.[Cl-] [GENTIAN VIOLET] | 100 | – | 100 | 100 | 67 | – | – | – | – | – |
| C=C1C[C@@]23CCC4[C@](C)(CO[C@@H]5O[C@@H](CO)[C@H](O)[C@@H](O)[C@@H]5OC(C)=O)CCC[C@@]4(C)C2CC[C@@H]1C3 (stereo partly specified) | 0 | 56 | 0 | – | – | – | – | – | – | – |
